The values below come from ChEMBL document CHEMBL4038309, “Design and Synthesis of Chlorinated and Fluorinated 7-Azaindenoisoquinolines as Potent Cytotoxic Anticancer Agents That Inhibit Topoisomerase I” (J Med Chem, 2017).

Structures are written as SMILES. Active and inactive are the calls of the source. The calls are words filed in the database; no cut-off is given here.

In one assay the test system is HCT-116. The experiment in a line: Antiproliferative activity against human HCT116 cells assessed as growth inhibition. The format is functional. The essentials: (§1)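 NCI-60 screen: single-dose pre-screen at 10 μM, then five concentrations from 0.01 to 100 μM. Values beyond the tested range are recorded as 0.01 or 100 μM.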
Another assay deals with UACC-62. Description: Antiproliferative activity against human UACC62 cells assessed as growth inhibition. The format is functional. The procedure, abridged:
as §1

In a further assay the test system is HOP-62. Description: Antiproliferative activity against human HOP62 cells assessed as growth inhibition. The assay is classed as functional. The essentials: as §1
Another assay deals with DU-145. Description: Antiproliferative activity against human DU145 cells assessed as growth inhibition. The format is functional. The essentials: as §1
The next assay concerns SF-539. Description: Antiproliferative activity against human SF539 cells assessed as growth inhibition. The assay is classed as functional. The procedure, abridged:
as §1

A further assay concerns OVCAR-3. Description: Antiproliferative activity against human OVCAR3 cells assessed as growth inhibition. The format is functional. The essentials: as §1
Assay [1] has as its target T1, DNA topoisomerase 1 (Homo sapiens) (UniProt P11387).
T1 sequence (whole entry): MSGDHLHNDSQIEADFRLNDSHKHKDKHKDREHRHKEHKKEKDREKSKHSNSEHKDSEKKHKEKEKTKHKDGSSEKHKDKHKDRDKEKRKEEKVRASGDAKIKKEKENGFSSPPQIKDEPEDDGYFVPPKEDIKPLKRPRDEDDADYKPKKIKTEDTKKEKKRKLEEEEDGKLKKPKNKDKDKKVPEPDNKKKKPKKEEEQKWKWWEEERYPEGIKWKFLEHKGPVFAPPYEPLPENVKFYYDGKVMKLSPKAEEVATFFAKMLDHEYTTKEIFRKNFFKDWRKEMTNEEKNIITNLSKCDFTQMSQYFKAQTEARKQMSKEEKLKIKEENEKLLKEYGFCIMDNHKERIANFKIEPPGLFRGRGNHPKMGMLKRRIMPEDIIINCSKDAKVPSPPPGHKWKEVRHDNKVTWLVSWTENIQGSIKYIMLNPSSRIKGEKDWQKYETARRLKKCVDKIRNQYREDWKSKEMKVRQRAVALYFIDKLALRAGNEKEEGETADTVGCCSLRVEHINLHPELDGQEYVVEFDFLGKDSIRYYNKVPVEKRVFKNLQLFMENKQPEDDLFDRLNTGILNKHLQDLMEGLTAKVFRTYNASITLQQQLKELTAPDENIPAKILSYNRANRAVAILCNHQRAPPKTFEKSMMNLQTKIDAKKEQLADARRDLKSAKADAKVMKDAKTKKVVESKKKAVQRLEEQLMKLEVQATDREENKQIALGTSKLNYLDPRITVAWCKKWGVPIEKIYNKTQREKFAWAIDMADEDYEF
The experiment in a line: Inhibition of recombinant Top1 (unknown origin) assessed as Top 1 mediated DNA cleavage using 3'-[32P]-labeled 117 bp DNA as substrate at 0.1 to 100 uM after 20 mins by PAGE analysis. The essentials:
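About 2 nM 3'-[32P]-labeled DNA with recombinant Top1 in 10 mM Tris-HCl pH 7.5, 50 mM KCl, 5 mM MgCl2, 0.1 mM EDTA, 15 μg/mL BSA, 25 °C, 20 min. Compound at 0.1, 1, 10 and 100 μM. Stopped with 0.5% SDS and formamide dye, then run on 20% denaturing PAGE with phosphorimaging.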

The subject of another assay is SN12C. The experiment in a line: Antiproliferative activity against human SN12C cells assessed as growth inhibition. The assay is classed as functional. The procedure, abridged:
as §1

In a further assay the test system is MCF7. Description: Antiproliferative activity against human MCF7 cells assessed as growth inhibition. The format is functional. The essentials:
as §1

For orientation: GI50 means the concentration at which growth is held to half of that of the control. On to `COc1cnc2c(c1)C(=O)c1c-2n(CCCNC2=NCCS2)c(=O)c2cc(F)ccc12`, for which the GI50 in the assay on HCT-116 worked out at 82 nM; in the assay with UACC-62 it was 344 nM; with HOP-62, 59 nM; in the assay on DU-145, 144 nM; in the assay with SF-539 it was 305 nM; in the assay on OVCAR-3, 567 nM. In addition, the GI50 in the assay with SN12C was 238 nM; in the assay on MCF7, 33 nM. In addition, in [1], the “Top1-mediated DNA cleavage activity (active/not active)” value is “Active”.

Take `COc1cnc2c(c1)C(=O)c1c-2n(CCCN2CCOCC2)c(=O)c2cc(Cl)ccc12`: the GI50 with HCT-116 came out at 160 nM; in the assay on UACC-62, 180 nM; with HOP-62, 270 nM; in the assay with DU-145, 410 nM; with SF-539, 230 nM; in the assay with OVCAR-3, 780 nM. Moreover, the concentration for 50% growth inhibition (GI50) in the assay with MCF7 came out at 90 nM. In assay [1], the “Top1-mediated DNA cleavage activity (active/not active)” value was “Active”.

In the case of `O=C1c2ccccc2-c2c1c1ccc([N+](=O)[O-])cc1c(=O)n2CCCn1ccnc1`, the “Top1-mediated DNA cleavage activity (active/not active)” value in [1] was “Active”.

With `COc1cnc2c(c1)C(=O)c1c-2n(CCCN2CCCC2)c(=O)c2cc(F)ccc12`, the concentration for 50% growth inhibition (GI50) in the assay with HCT-116 was 153 nM; in the assay with UACC-62, 471 nM; in the assay with HOP-62, 212 nM; with DU-145, 211 nM; in the assay with SF-539 it was 360 nM; with OVCAR-3 it was 307 nM. Further, the GI50 stood at 241 nM with SN12C and 48 nM in the assay with MCF7. The “Top1-mediated DNA cleavage activity (active/not active)” value in assay [1] is “Active”.

With `COc1cnc2c(c1)C(=O)c1c-2n(CCCN2CCNCC2)c(=O)c2cc(Cl)ccc12`, the GI50 worked out at 298 nM with HCT-116; 1430 nM in the assay on UACC-62; 200 nM in the assay on HOP-62; 242 nM with DU-145; 1330 nM in the assay on SF-539; 1430 nM in the assay on OVCAR-3. For the same compound, the 50% growth inhibitory concentration (GI50) in the assay on SN12C amounted to 489 nM; with MCF7, 89 nM. In addition, in assay [1], the “Top1-mediated DNA cleavage activity (active/not active)” value was “inactive”.

Turning to `COc1cnc2c(c1)C(=O)c1c-2n(CCCNC2=NCCS2)c(=O)c2cc(Cl)ccc12`, the GI50 in the assay on HCT-116 came to 350 nM; in the assay on UACC-62 it was 95 nM; in the assay with HOP-62, 42 nM; with DU-145 it was 92 nM; with SF-539, 470 nM; in the assay with OVCAR-3, 1300 nM. Also, the GI50 in the assay with MCF7 came out at 36 nM. Also, the “Top1-mediated DNA cleavage activity (active/not active)” value in assay [1] is “Active”.

Take `CNCCCn1c2c(c3ccc(Cl)cc3c1=O)C(=O)c1cc(OC)cnc1-2`: the GI50 came out at 550 nM in the assay on HCT-116; 574 nM in the assay on UACC-62; 220 nM with HOP-62; 331 nM in the assay with DU-145; 730 nM in the assay on SF-539; 1410 nM in the assay on OVCAR-3. The results for the GI50 in the assay on SN12C and in the assay on MCF7 were 1180 nM and 46 nM, respectively. The “Top1-mediated DNA cleavage activity (active/not active)” value in assay [1] is “Active”.

On to `COc1cnc2c(c1)C(=O)c1c-2n(CCCNC(C)C)c(=O)c2cc(F)ccc12`, for which the GI50 in the assay with HCT-116 came to 93 nM; in the assay with UACC-62 it was 271 nM; with HOP-62, 107 nM; with DU-145, 210 nM; with SF-539, 248 nM; in the assay on OVCAR-3, 190 nM. Further, the 50% growth inhibitory concentration (GI50) in the assay with SN12C was 164 nM; in the assay with MCF7 it was 31 nM. The “Top1-mediated DNA cleavage activity (active/not active)” value in assay [1] was “Active”.

In the case of `COc1cnc2c(c1)C(=O)c1c-2n(CCCNC(C)C)c(=O)c2cc(Cl)ccc12`, the GI50 in the assay with HCT-116 turned out to be 138 nM; in the assay on UACC-62 it was 303 nM; in the assay on HOP-62, 70 nM; in the assay with DU-145, 173 nM; with SF-539 it was 554 nM; in the assay on OVCAR-3, 1390 nM. In addition, the concentration for 50% growth inhibition (GI50) was found to be 417 nM with SN12C and 37 nM with MCF7. Also, the “Top1-mediated DNA cleavage activity (active/not active)” value in [1] was “Active”.

For `CCNCCCn1c2c(c3ccc(F)cc3c1=O)C(=O)c1cc(OC)cnc1-2`, the GI50 in the assay with HCT-116 was 136 nM; in the assay with UACC-62 it was 341 nM; with HOP-62, 149 nM; in the assay with DU-145, 215 nM; in the assay on SF-539 it was 320 nM; with OVCAR-3 it was 282 nM. The GI50 in the assay on SN12C turned out to be 151 nM; with MCF7 it was 42 nM. Besides, in [1], the “Top1-mediated DNA cleavage activity (active/not active)” value is “Active”.

`COc1cnc2c(c1)C(=O)c1c-2n(CCCN2CCC(O)CC2)c(=O)c2cc(F)ccc12`: the concentration for 50% growth inhibition (GI50) in the assay on HCT-116 worked out at 89 nM; in the assay with UACC-62, 240 nM; in the assay with HOP-62, 142 nM; in the assay with DU-145, 174 nM; in the assay on SF-539, 295 nM; in the assay on OVCAR-3 it was 254 nM. Further, the GI50 stood at 189 nM in the assay on SN12C and 31 nM in the assay on MCF7. For the same compound, the “Top1-mediated DNA cleavage activity (active/not active)” value in [1] was “inactive”.

In the case of `O=C1c2ccccc2-c2c1c1ccc(Cl)cc1c(=O)n2CCCn1ccnc1`, the concentration for 50% growth inhibition (GI50) in the assay on UACC-62 was 74 nM; in the assay on SN12C it was 110 nM; with MCF7, 31 nM. Moreover, in assay [1], the “Top1-mediated DNA cleavage activity (active/not active)” value was “Active”.

On to `COc1cnc2c(c1)C(=O)c1c-2n(CCCN2CCNCC2)c(=O)c2cc(F)ccc12`, for which the GI50 in the assay on HCT-116 worked out at 91 nM; in the assay on UACC-62 it was 1260 nM; in the assay on HOP-62 it was 66 nM; in the assay on DU-145, 62 nM; in the assay with SF-539, 532 nM; in the assay with OVCAR-3, 335 nM. In addition, the 50% growth inhibitory concentration (GI50) is 80 nM in the assay with SN12C and 34 nM with MCF7. In addition, in assay [1], the “Top1-mediated DNA cleavage activity (active/not active)” value was “inactive”.

For `COc1cnc2c(c1)C(=O)c1c-2n(CCCN2CCOCC2)c(=O)c2cc(F)ccc12`, the GI50 in the assay on HCT-116 amounted to 115 nM; in the assay on UACC-62, 235 nM; with HOP-62 it was 187 nM; with DU-145 it was 341 nM; in the assay with SF-539, 228 nM; in the assay with OVCAR-3 it was 250 nM. The figures for the GI50 in the assay on SN12C and in the assay on MCF7 were 320 nM and 44 nM, respectively. Moreover, the “Top1-mediated DNA cleavage activity (active/not active)” value in [1] was “Active”.

With `COc1cnc2c(c1)C(=O)c1c-2n(CCCN2CCCC2)c(=O)c2cc(Cl)ccc12`, the “Top1-mediated DNA cleavage activity (active/not active)” value in [1] is “Active”.

As to `COc1cnc2c(c1)C(=O)c1c-2n(CCCN2CCOCC2)c(=O)c2cc([N+](=O)[O-])ccc12`, the “Top1-mediated DNA cleavage activity (active/not active)” value in assay [1] is “Active”.

Consider `CNCCCn1c2c(c3ccc(F)cc3c1=O)C(=O)c1cc(OC)cnc1-2`, for which the GI50 was 143 nM with HCT-116; 608 nM with UACC-62; 142 nM in the assay with HOP-62; 202 nM with DU-145; 368 nM with SF-539; 263 nM in the assay on OVCAR-3. The values for the concentration for 50% growth inhibition (GI50) with SN12C and with MCF7 were 211 nM and 34 nM, respectively. In assay [1], the “Top1-mediated DNA cleavage activity (active/not active)” value was “inactive”.
